Screening data as filed in PubChem BioAssay.
HGIII-sPLA2 inh: Blocks human group III sPLA2 activity; Q9NZ20; QFRET BODIPY PC-A2 liposome hydrolysis, fluorescence; inhibition, % at 12.2 µM; 370,000 tested, 0.56% active;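 active means inhibition above mean plus 3 SD of compounds lying within the high and low control bounds, cut at about 19% in these data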
Target sequence (Q9NZ20 whole entry, looked up): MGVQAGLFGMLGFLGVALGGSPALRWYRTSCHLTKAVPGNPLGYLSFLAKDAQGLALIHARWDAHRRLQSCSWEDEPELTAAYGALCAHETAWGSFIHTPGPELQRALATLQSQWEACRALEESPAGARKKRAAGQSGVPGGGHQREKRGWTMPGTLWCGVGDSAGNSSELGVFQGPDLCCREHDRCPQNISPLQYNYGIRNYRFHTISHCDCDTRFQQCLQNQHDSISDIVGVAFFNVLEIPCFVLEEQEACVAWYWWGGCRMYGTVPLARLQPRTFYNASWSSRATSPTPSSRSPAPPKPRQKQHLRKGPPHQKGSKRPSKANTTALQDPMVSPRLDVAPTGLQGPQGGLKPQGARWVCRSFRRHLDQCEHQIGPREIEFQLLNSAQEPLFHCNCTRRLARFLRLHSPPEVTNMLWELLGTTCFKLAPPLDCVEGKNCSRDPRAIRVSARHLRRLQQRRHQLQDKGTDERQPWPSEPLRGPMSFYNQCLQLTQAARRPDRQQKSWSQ
NRP1-CendR mod: alters CendR peptide binding to human NRP-1; O14786; 360,000 tested, 0.85% active; inhibition, % at 25 µM; AID 602438; FAM-RPARPAR peptide binding to NRP-1, fluorescence polarization;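 active means inhibition or corrected inhibition above about 18%, plus a signal ratio from 0.5 to 1.5, limit read from the data, passing the limit was not always enough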
HTR2A ag: agonists of mouse serotonin 5-HT2A receptor (HTR2A); CHO-K1 mHTR2A beta-arrestin complementation, luminescence; percent of 30 µM serotonin response; activation, % at 7.6 µM; 360,000 tested, 0.66% active; AID 624169;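 active means activation above a run cutoff, the mean activation of all tested compounds plus 3 SD, cut at about 14% in these data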
Lipid droplet: modulators of hepatic lipid droplet formation; AML12 mouse hepatocytes, oleate lipid droplets, BODIPY imaging; AID 1656; inhibition, % at 6.5 µM; 240,000 tested, 0.4% active;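 active means lipid droplet intensity inhibited by at least 50%, with more than 500 cells counted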
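Material – mouse AML12 hepatocyte cell line, fixed after treatment · Compound dosing – one dose, 6.5 µM compound · Times – compound with oleate, overnight · Measured by – Image-based BODIPY and DAPI two-channel analysis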
Arr AP2 block: inhibitors of human beta-arrestin and AP2 interaction; FITC-arrestin peptide / GST-AP2 beads, flow cytometry; AP2 beta2 appendage carries R879A mutation; inhibition, % at 10 µM; 340,000 tested, 0.31% active;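 active means inhibition above a set limit, near 3 SD of compounds lacking own fluorescence, cut at about 54% in these data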
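Material – AP2 appendage R879A on GSH beads · Buffer or medium – PBS with 0.05% Tween 20 and 0.1% BSA · Probe or stimulus – fluorescein-tagged arrestin peptide at 50 nM final · Incubation – compound with beads 12 min RT, then probe 1 h RT · Detection – high-throughput flow cytometry of beads, ex 488, em 535 nm · Evaluation – percent response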
M18AAP inhibitor: PfM18AAP enzyme inhibition; inhibition, % at 7.35 µM; recombinant PfM18AAP, H-Glu-NHMec fluorogenic cleavage; 290,000 tested, 1.2% active; AID 1822;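 active means inhibition above the campaign mean inhibition over all tested compounds plus 3 SD, cut at about 28% in these data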
A number is an active result; n = inactive; x = not tested or not shown. Rows were chosen to be rich in hits. Some 3.3% of all compounds tested hit in one or more screens of this group.

SMILES	HGIII-sPLA2 inh	NRP1-CendR mod	HTR2A ag	Lipid droplet	Arr AP2 block	M18AAP inhibitor
CCc1c(-c2ccccc2Br)ncn1CCc1ccccc1OC	n	x	x	x	x	x
CSc1nc(N)nc2c1ncn2CC(=O)N[C@H](C)c1cccc2ccccc12	n	n	n	x	n	x
CCCC[C@@H]1C(=O)N2N=C(c3ccccc3)c3ccccc3[C@H]2N2N=C(c3ccccc3)c3ccccc3[C@@H]12	n	x	x	x	x	x
CC(C)C(=O)NC(c1ccco1)c1ccc2cccnc2c1O (stereo not drawn)	n	n	n	x	n	30
COc1cccc(NC(=O)COc2ccccc2C(N)=O)c1	n	32	n	n	n	n
O=C(Nc1ccccc1N1CCOCC1)c1ccc(N2CCCC2=O)cc1	n	25	n	x	n	x
CC1(c2nnnn2-c2ccc(F)cc2)CCCC(=O)N1CCc1c[nH]c2ccccc12 (stereo not drawn)	n	x	x	x	x	x
CCCNc1nc2ccccc2n2c(C)nnc12	n	n	n	x	n	n
O=C(COC(=O)Cc1ccc(Cl)cc1)Nc1cc(S(=O)(=O)N2CCOCC2)ccc1N1CCCC1	n	44	n	n	n	n
Cc1cccc(C)c1OCCN1CCCC1	n	28	n	n	n	n
c1ccc(OCCCN2CCCC2)cc1	n	23	n	n	n	n
COCC(=O)N1CCC(Oc2ccc(C(=O)N(C)CCCC3CCCC3)cc2)CC1	n	n	n	n	n	n
COc1ccc(NCc2nnc(-c3ccccc3)o2)cc1	n	n	n	n	n	n
COC(=O)N/N=C/c1cc(Br)ccc1O	n	n	n	n	n	n
CC(COc1ccc(/C=C/c2ccccc2)cc1)[N+](C)(C)C (stereo not drawn)	n	n	n	x	n	x
O=C(Nc1ccc(Cl)cc1)C1C2CCC3C(CCC21)C3(Cl)Cl (stereo not drawn)	n	n	n	x	n	n
Cc1ccc(NS(=O)(=O)c2ccc(C(=O)NCc3cccnc3)cc2)cc1	n	21	n	n	n	n
O=C(CCC(=O)c1ccccc1)Nc1ccccc1	n	n	n	x	n	x
Cc1ccc(C(=O)CN(CCC(=O)O)C(=O)c2ccncc2)cc1	n	21.8	n	x	n	x
COc1cc(OC)cc(C(=O)N[C@H](C(=O)NC2CCCc3ccccc32)C(C)C)c1 (stereo partly drawn)	n	27.1	n	x	n	x
Cn1c(=O)c2[nH]c(SCCN3CCCCC3)nc2n(C)c1=S	n	20.5	n	x	n	x
O=C(NNC(=O)c1cc2ccccc2[nH]1)OCc1ccccc1	n	n	n	x	n	x
CC(C)C(=O)NC(c1cccc([N+](=O)[O-])c1)c1ccc2cccnc2c1O (stereo not drawn)	23	n	n	n	n	n
CCC(=O)Nc1nc(-c2ccccc2)ns1	n	n	n	n	n	n
COc1ccc(C(=O)NCc2ccc3c(c2)OCO3)cc1	n	n	n	n	n	n
SMILES	HGIII-sPLA2 inh	NRP1-CendR mod	HTR2A ag	Lipid droplet	Arr AP2 block	M18AAP inhibitor
CCOc1cc(C(=O)N2CCC(CC3CC(c4ccccc4)=NO3)(C(=O)NCc3ccc(OC)cc3)CC2)cc(OCC)c1OCC (stereo not drawn)	n	45	n	x	n	x
COc1ccc(-c2noc(N3CCC(C(=O)Nc4ccc(OC)cc4OC)CC3)n2)cc1	n	n	n	n	n	n
O=C(CN(C(=O)CCC(=O)Nc1ccccn1)c1ccc2c(c1)OCO2)NCc1ccco1	n	21.6	n	x	n	n
CCOC(=O)[C@]12CCCC=C1N(Cc1ccco1)C(=O)[C@H](CC(=O)NCCC(C)C)C2	n	n	n	x	x	x
COc1ccccc1N1CCN(C(=O)C2c3ccccc3Oc3ccccc32)CC1	n	25	n	x	n	n
C=CCn1c2ccccc2c2nnc(SCCN3CCCCC3)nc21	n	n	n	n	n	n
O=C(NC1CCCCC1)c1cc(-c2ccc(Cl)cc2)on1	n	n	n	n	n	n
Clc1ccc(CNc2ccc(CNc3ncn[nH]3)cc2)cc1	n	n	n	n	n	37
C[C@H]1COc2cc(Br)ccc2S(=O)(=O)N1Cc1cn(Cc2ccc(C(F)(F)F)cc2)nn1	n	x	x	x	x	x
FCCCOc1ccc(-c2nccc(-c3ccccn3)n2)cc1	n	20.8	n	n	n	n
Cc1ccc(NC(=S)NNC(=O)Nc2ccccc2)cc1	n	n	n	n	n	42
COc1ccc(NC2CCCN(C(=O)CCCn3cncn3)C2)cc1OC (stereo not drawn)	n	n	n	n	n	n
Fc1ccccc1/C=N/n1cnnc1	n	n	n	n	n	n
Cn1c2c(c(=O)n(C)c1=O)C(C(F)(F)F)(C(F)(F)F)N=C(c1ccccc1Cl)N2	n	n	n	n	n	n
O=C(Nc1ccc2c(c1)OCO2)c1cc2ncc(Br)cn2n1	n	n	n	69	n	n
O=C(Nc1ccc(F)cc1)OCc1cn(Cc2ccc(Cl)cc2)nn1	n	x	x	x	x	x
COc1cccc2cc(-c3nnc(SCC(=O)Nc4nc(C)cs4)n3C)oc12	n	n	25	x	n	n
O=C(CCS(=O)(=O)c1ccc(Br)s1)N1CCc2ccccc21	n	34	n	x	n	n
FC(F)(F)c1ccccc1/C=N/n1c(COc2ccccc2)n[nH]c1=S	n	n	n	n	n	28
Cc1ccc2[nH]c(=O)c(CN(CC3COCCO3)C(=O)Nc3ccccc3F)cc2c1 (stereo not drawn)	n	n	n	n	n	n
CC(C)C[C@H](NC(=O)c1[nH]cnc1C(=O)N[C@@H](Cc1ccccc1)C(=O)OCc1ccccc1)C(=O)OCc1ccccc1	n	20	n	n	n	n
Oc1c(Cl)cc(Cl)c2cccnc12	n	n	n	n	n	n
COc1ccc(S(=O)(=O)NC(C(=O)OCC(=O)Nc2ccc(N3CCOCC3)cc2)C(C)C)cc1 (stereo not drawn)	n	n	n	x	n	x
C=C(C)COc1ccc(-c2nc(N)ncc2-c2ccc(OC)cc2)c(O)c1	n	x	x	n	x	n
O=C(NCCn1cccn1)C1CCC(=O)N(CCc2cccc(F)c2)C1 (stereo not drawn)	n	47	n	n	n	n
SMILES	HGIII-sPLA2 inh	NRP1-CendR mod	HTR2A ag	Lipid droplet	Arr AP2 block	M18AAP inhibitor
COc1cc(NC(=O)c2cc3ccccc3cc2O)c(OC)cc1Cl	n	n	21	n	n	n
CN=c1scc(-c2ccc([N+](=O)[O-])cc2)n1/N=C/c1ccco1	n	n	n	n	n	n
Nc1ccn(CC(=O)NCc2ccc3c(c2)OCO3)c(=O)n1	n	21.1	n	x	n	x
O=C1C(C2=C(O)c3ccccc3C2=O)=Nc2ccccc21	n	39	n	x	n	n
Cc1[nH]nc(Nc2ccc(O)cc2)c1[N+](=O)[O-]	n	n	n	n	n	30.9
O=C(NC12CC3CC(CC(C3)C1)C2)N(Cc1ccccc1)Cc1ccncc1	n	n	n	x	n	n
